Eight compounds from ChEMBL document CHEMBL1250540, “Design, synthesis, and binding of homologated truncated 4'-thioadenosine derivatives at the human A3 adenosine receptors” (Bioorg Med Chem, 2010) can be followed below.

One may read the inhibition as the drop in the measured response relative to a control, in per cent. Read a low inhibition as little suppression.

Assay type in all cases: cell-based
Assay [1] concerns the target T1, Adenosine receptor A1 (Homo sapiens) (UniProt P30542).
T1 sequence (whole entry): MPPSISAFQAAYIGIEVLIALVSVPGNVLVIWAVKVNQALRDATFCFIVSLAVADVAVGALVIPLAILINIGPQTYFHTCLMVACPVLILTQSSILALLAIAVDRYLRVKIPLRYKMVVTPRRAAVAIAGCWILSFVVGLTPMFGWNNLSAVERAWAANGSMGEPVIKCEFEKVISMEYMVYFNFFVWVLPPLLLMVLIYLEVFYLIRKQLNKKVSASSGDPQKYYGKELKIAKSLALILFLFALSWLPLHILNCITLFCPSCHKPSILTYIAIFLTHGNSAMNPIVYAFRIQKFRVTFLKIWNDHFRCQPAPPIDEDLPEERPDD
The assay can be described thus: Displacement of [3H]R-PIA from human adenosine A1 receptor expressed CHO cells at 10 uM after 60 mins by gamma counting relative to NECA. In outline: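 Membranes from CHO cells stably expressing human A1AR were incubated with 1 nM [3H]PIA at 25 °C for 60 min in 50 mM Tris–HCl (pH 7.4) with 10 mM MgCl2. Nonspecific binding was defined with CPA. Results are mean ± sem, n = 3–5.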
(In general: Loss of bound radioactivity is the signal in a displacement assay; it reports binding, not function.)

The target of assay [2] is Adenosine receptor A2a (Homo sapiens) (UniProt P29274). Nature of the assay: Displacement of [3H]CGS 21680 from human adenosine A2A receptor expressed HEK293 cells at 10 uM after 60 mins by gamma counting relative to NECA. In outline: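 Membranes from HEK-293 cells stably expressing human A2AAR were incubated with 15 nM [3H]CGS21680 at 25 °C for 60 min in 50 mM Tris–HCl (pH 7.4) with 10 mM MgCl2. Incubation was stopped by GF/B filtration. Results are mean ± sem, n = 3–5.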
Chain of Adenosine receptor A2a (Homo sapiens) (P29274 whole entry): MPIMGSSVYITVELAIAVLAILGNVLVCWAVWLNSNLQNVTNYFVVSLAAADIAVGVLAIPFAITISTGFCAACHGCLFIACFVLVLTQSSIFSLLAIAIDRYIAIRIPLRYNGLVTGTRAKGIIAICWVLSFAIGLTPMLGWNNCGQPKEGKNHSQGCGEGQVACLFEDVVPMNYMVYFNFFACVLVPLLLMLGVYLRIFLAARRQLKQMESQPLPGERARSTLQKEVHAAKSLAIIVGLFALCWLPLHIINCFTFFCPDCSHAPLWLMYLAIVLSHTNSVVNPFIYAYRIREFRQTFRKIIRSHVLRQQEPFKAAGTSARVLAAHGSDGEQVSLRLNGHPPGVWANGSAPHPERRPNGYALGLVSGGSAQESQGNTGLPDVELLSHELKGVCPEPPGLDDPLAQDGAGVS

For assay [3], the target named is T2, Adenosine receptor A3 (Homo sapiens) (UniProt P0DMS8).
T2 sequence (whole entry): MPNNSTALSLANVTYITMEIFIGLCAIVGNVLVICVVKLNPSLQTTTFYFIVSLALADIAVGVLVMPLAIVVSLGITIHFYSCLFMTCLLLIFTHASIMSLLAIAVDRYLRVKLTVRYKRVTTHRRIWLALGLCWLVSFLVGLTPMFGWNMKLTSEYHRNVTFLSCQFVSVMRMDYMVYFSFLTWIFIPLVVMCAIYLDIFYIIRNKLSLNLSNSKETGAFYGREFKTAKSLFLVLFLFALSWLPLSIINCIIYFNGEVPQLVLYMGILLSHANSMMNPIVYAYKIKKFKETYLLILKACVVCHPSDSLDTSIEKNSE
The assay can be described thus: Displacement of [125I]I-AB-MECA from human adenosine A3 receptor expressed CHO cells at 10 uM after 60 mins by gamma counting relative to NECA. In outline:
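Competition binding used membranes from CHO cells stably expressing human A3AR with 0.5 nM [125I]I-AB-MECA and test nucleoside in 50 mM Tris–HCl (pH 7.4) with 10 mM MgCl2 and 1 mM EDTA, at 25 °C for 60 min. Nonspecific binding was defined with Cl-IB-MECA. Percent inhibition was taken at a single concentration. Results are mean ± sem, n = 3–5.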

As for `O[C@@H]1[C@H](O)CS[C@H]1Cn1cnc2c(NCc3cccc(F)c3)ncnc21`, the inhibition in assay [1] came to 0.3%; in assay [2] it was 14%; in assay [3] it was 8.7%.

Consider `O[C@@H]1[C@H](O)CS[C@H]1Cn1cnc2c(NCc3cccc(Br)c3)nc(Cl)nc21`, for which the inhibition stood at 23.6% in assay [1], 2% in assay [2] and 21% in assay [3].

Consider `O[C@@H]1[C@H](O)CS[C@H]1Cn1cnc2c(NCc3cccc(I)c3)nc(Cl)nc21`, for which the inhibition in assay [1] was 16.4%; in assay [2], 18.4%; in assay [3], 10%.

Take `O[C@@H]1[C@H](O)CS[C@H]1Cn1cnc2c(NCc3cccc(F)c3)nc(Cl)nc21`: the inhibition worked out at 7.9% in assay [1], 12% in assay [2] and 17.6% in assay [3].

As to `O[C@@H]1[C@H](O)CS[C@H]1Cn1cnc2c(NCc3cccc(I)c3)ncnc21`, the inhibition in assay [1] was 9.6%; in assay [2], 18.2%; in assay [3] it was 13.9%.

Consider `O[C@@H]1[C@H](O)CS[C@H]1Cn1cnc2c(NCc3cccc(Cl)c3)nc(Cl)nc21`, for which the inhibition in assay [1] stood at 3.2%; in assay [2] it was 11%; in assay [3], 13.6%.

Turning to `O[C@@H]1[C@H](O)CS[C@H]1Cn1cnc2c(NCc3cccc(Br)c3)ncnc21`, the inhibition in assay [1] was 6.6%; in assay [2], 25.8%; in assay [3] it was 6.1%.

Turning to `O[C@@H]1[C@H](O)CS[C@H]1Cn1cnc2c(NCc3cccc(Cl)c3)ncnc21`, the inhibition in assay [1] is 3.3%; in assay [2], 13%; in assay [3] it was 8.9%.
